Measured values as given in ChEMBL document CHEMBL1123677, “Structure-activity studies of 5-[[4-(4,5-dihydro-2-oxazolyl) phenoxy]alkyl]-3-methylisoxazoles: inhibitors of picornavirus uncoating” (J Med Chem, 1987).
Converted amounts (≈) assume the structure as drawn. The source made the active and inactive calls. The calls are words filed in the database; no cut-off is given here.

Legend:
[1] = tested on: rhinovirus A2; test: Antirhinovirus activity was assessed and the maximum testable concentration that causes no apparent effects on the cell monolayers was determined against HRV-2 virus in vitro.; format: functional, human rhinovirus type 2
[2] = tested on: rhinovirus A2; test: Antiviral activity determined by ability to inhibit the HRV-2( human rhinovirus type -2) virus by plaque reduction assay in vitro; format: functional; details: Rhinovirus A
Procedure, shortened: (§1)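 Plaque reduction assay against human rhinovirus type 2 (HRV-2), following an earlier reported method. The value is the MIC, the minimum inhibitory concentration.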

[3] = tested on: rhinovirus A15; test: Tested for antirhinoviral activity against the rhinovirus serotype 15; format: functional; details: Rhinovirus A
Procedure, shortened: (§2)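 Selected compounds were tested across a 15-serotype rhinovirus panel: the five secondary serotypes plus 10 more. An MIC was recorded for each serotype. MIC80, the concentration inhibiting 80% of serotypes tested, was also derived from this panel.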

[4] = tested on: rhinovirus A67; test: Tested for antirhinoviral activity against the rhinovirus serotype 67; format: functional; details: Rhinovirus A; procedure, shortened: as §2
[5] = tested on: rhinovirus A30; test: Tested for antirhinoviral activity against the rhinovirus serotype 30; format: functional; details: Rhinovirus A; procedure, shortened: as §2
[6] = tested on: rhinovirus A1B; test: Tested for antirhinoviral activity against the rhinovirus serotype 1B; format: functional, human rhinovirus type 1b; details: Rhinovirus A; procedure, shortened: as §2
[7] = tested on: rhinovirus A25; test: Tested for antirhinoviral activity against the rhinovirus serotype 25; format: functional; details: Rhinovirus A; procedure, shortened: as §2
[8] = tested on: rhinovirus A21; test: Tested for antirhinoviral activity against the rhinovirus serotype 21; format: functional; details: Rhinovirus A; procedure, shortened: as §2
[9] = tested on: rhinovirus B6; test: Tested for antirhinoviral activity against the rhinovirus serotype 6; format: functional; details: Rhinovirus B; procedure, shortened: as §2
[10] = tested on: Human rhinovirus sp.; test: Mean of MIC's was determined for the five types of virus like HRV-2, HRV-1A,HRV-22,HRV-41 and HRV-50; format: functional
Procedure, shortened: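 MIC measured by plaque reduction against HRV-2 first. The value is the mean of the MICs across these five serotypes.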

[11] = Partition coefficient (logP); format: physicochemical; details: octanol/water
[12] = tested on: rhinovirus A22; test: Tested for antirhinoviral activity against the rhinovirus serotype 22; format: functional; details: Rhinovirus A; procedure, shortened: as §2
[13] = tested on: rhinovirus B14; test: Tested for antirhinoviral activity against the rhinovirus serotype 14; format: functional, human rhinovirus type 14; details: Rhinovirus B; procedure, shortened: as §2
[14] = tested on: rhinovirus A2; test: Tested for antirhinoviral activity against the rhinovirus serotype 2; format: functional, human rhinovirus type 2; details: Rhinovirus A; procedure, shortened: as §2
[15] = tested on: rhinovirus A50; test: Tested for antirhinoviral activity against the rhinovirus serotype 50; format: functional; details: Rhinovirus A; procedure, shortened: as §2
[16] = tested on: rhinovirus A41; test: Tested for antirhinoviral activity against the rhinovirus serotype 41; format: functional; details: Rhinovirus A; procedure, shortened: as §2
[17] = tested on: rhinovirus A89; test: Tested for antirhinoviral activity against the rhinovirus serotype 89; format: functional, human rhinovirus type 89; details: Rhinovirus A; procedure, shortened: as §2
[18] = tested on: Human rhinovirus 1A; test: Tested for antirhinoviral activity against the rhinovirus serotype 1A; format: functional; procedure, shortened: as §2
[19] = tested on: human rhinovirus (15-serotype panel); test: Antirhinovirus activity was determined by the ability to inhibit the growth of 80% of a panel of 15 human rhinovirus serotypes
[20] = tested on: rhinovirus B86; test: Tested for antirhinoviral activity against the rhinovirus serotype 86; format: functional; details: Rhinovirus B; procedure, shortened: as §2
[21] = tested on: rhinovirus A2; test: Antirhinovirus activity was determined by the ability to inhibit the HRV-2 (human rhinovirus type -2) virus by plaque reduction assay in vitro; format: functional; details: Rhinovirus A; procedure, shortened: as §1
[22] = tested on: rhinovirus A2; test: Antirhinovirus activity was determined by the ability to inhibit the HRV-2( human rhinovirus type -2) virus by plaque reduction assay in vitro; IA is inactive; format: functional, organism-based; procedure, shortened: as §1

## Cc1cc(CCCCCOc2ccc(C3=NCCO3)cc2CO)on1
[1]
  MTL: 9 µM
[2]
  MIC: 7.1 µM (≈ 2.45 µg/mL)

## Cc1cc(CCCCCOc2ccc(C3=NCCO3)cc2C(F)F)on1
[3]
  MIC: 0.2 µM (≈ 0.0729 µg/mL)
[4]
  MIC: 0.2 µM (≈ 0.0729 µg/mL)
[5]
  MIC: 0.09 µM (≈ 0.0328 µg/mL)
[6]
  MIC: 0.08 µM (≈ 0.0292 µg/mL)
[7]
  MIC: 0.9 µM (≈ 0.328 µg/mL)
[8]
  MIC: 0.05 µM (≈ 0.0182 µg/mL)
[9]
  MIC: 0.3 µM (≈ 0.109 µg/mL)
[10]
  MIC: 1 µM (≈ 0.364 µg/mL)
[11]
  logP: 4.59
[1]
  MTL: 17 µM
[12]
  MIC: 0.05 µM (≈ 0.0182 µg/mL)
[13]
  MIC: 2 µM (≈ 0.729 µg/mL)
[14]
  MIC: 0.05 µM (≈ 0.0182 µg/mL)
[2]
  MIC: 0.06 µM (≈ 0.0219 µg/mL)
[15]
  MIC: 2 µM (≈ 0.729 µg/mL)
[16]
  MIC: 2 µM (≈ 0.729 µg/mL)
[17]
  MIC: 0.02 µM (≈ 0.00729 µg/mL)
[18]
  MIC: 0.8 µM (≈ 0.292 µg/mL)
[19]
  MIC80: 2 µM (≈ 0.729 µg/mL)
[20]
  MIC: 1.7 µM (≈ 0.619 µg/mL)

## Cc1cc(CCCCCOc2ccc(C3=NCCO3)cc2C=O)on1
[10]
  MIC: > 2.3 µM
[1]
  MTL: 2.3 µM
[2]
  MIC: 1.4 µM (≈ 0.479 µg/mL)

## Cc1cc(CCCCCOc2ccc(C3=NCCO3)c(C)c2)on1
[10]
  MIC: > 18 µM
[1]
  MTL: 19 µM
[2]
  MIC: 0.41 µM (≈ 0.135 µg/mL)
[19]
  MIC80: 15 µM (≈ 4.93 µg/mL)

## CCc1cc(C2=NCCO2)ccc1OCCCCCc1cc(C)no1
[3]
  MIC: 0.4 µM (≈ 0.137 µg/mL)
[4]
  MIC: 0.3 µM (≈ 0.103 µg/mL)
[5]
  MIC: 0.1 µM (≈ 0.0342 µg/mL)
[6]
  MIC: 0.09 µM (≈ 0.0308 µg/mL)
[7]
  MIC: 4 µM (≈ 1.37 µg/mL)
[8]
  MIC: 0.04 µM (≈ 0.0137 µg/mL)
[9]
  MIC: 3.2 µM (≈ 1.1 µg/mL)
[10]
  MIC: 1.8 µM (≈ 0.616 µg/mL)
[11]
  logP: 4.71
[1]
  MTL: 9.1 µM
[12]
  MIC: 0.1 µM (≈ 0.0342 µg/mL)
[13]
  MIC: 1.1 µM (≈ 0.377 µg/mL)
[14]
  MIC: 0.06 µM (≈ 0.0205 µg/mL)
[2]
  MIC: 0.06 µM (≈ 0.0205 µg/mL)
[15]
  MIC: 0.1 µM (≈ 0.0342 µg/mL)
[16]
  MIC: 6.7 µM (≈ 2.29 µg/mL)
[17]
  MIC: 0.07 µM (≈ 0.024 µg/mL)
[18]
  MIC: 2 µM (≈ 0.685 µg/mL)
[19]
  MIC80: 2 µM (≈ 0.685 µg/mL)
[20]
  MIC: 1.9 µM (≈ 0.651 µg/mL)

## Cc1cc(CCCCCOc2ccc(C3=NCCO3)cc2F)on1
[10]
  MIC: > 9.3 µM
[1]
  MTL: 9.3 µM
[2]
  MIC: 0.4 µM (≈ 0.133 µg/mL)

## CC(=O)c1cc(C2=NCCO2)ccc1OCCCCCc1cc(C)no1
[3]
  MIC: 0.4 µM (≈ 0.143 µg/mL)
[4]
  MIC: 0.6 µM (≈ 0.214 µg/mL)
[5]
  MIC: 0.3 µM (≈ 0.107 µg/mL)
[6]
  MIC: 0.3 µM (≈ 0.107 µg/mL)
[7]
  MIC: 2.2 µM (≈ 0.784 µg/mL)
[8]
  MIC: 5.3 µM (≈ 1.89 µg/mL)
[9]
  MIC: 5.1 µM (≈ 1.82 µg/mL)
[10]
  MIC: 1.1 µM (≈ 0.392 µg/mL)
[11]
  logP: 3.28
[1]
  MTL: 6.5 µM
[12]
  MIC: 0.1 µM (≈ 0.0356 µg/mL)
[13]
  MIC: 7.3 µM (≈ 2.6 µg/mL)
[14]
  MIC: 0.1 µM (≈ 0.0356 µg/mL)
[2]
  MIC: 0.1 µM (≈ 0.0356 µg/mL)
[15]
  MIC: 0.2 µM (≈ 0.0713 µg/mL)
[16]
  MIC: 2.9 µM (≈ 1.03 µg/mL)
[17]
  MIC: 2 µM (≈ 0.713 µg/mL)
[18]
  MIC: 2.2 µM (≈ 0.784 µg/mL)
[19]
  MIC80: 5.1 µM (≈ 1.82 µg/mL)
[20]
  MIC: 6.5 µM (≈ 2.32 µg/mL)

## Cc1cc(CCCCCCCOc2ccc(C3=NCCO3)cc2)on1 [DISOXARIL]
[10]
  MIC: > 18 µM
[1]
  MTL: 18 µM
[2]
  MIC: 3.5 µM (≈ 1.2 µg/mL)

## Cc1cc(CCCCCCOc2ccc(C3=NCCO3)cc2Cl)on1
[10]
  MIC: 1.4 µM (≈ 0.508 µg/mL)
[1]
  MTL: 8.5 µM
[2]
  MIC: 0.06 µM (≈ 0.0218 µg/mL)
[19]
  MIC80: 1.2 µM (≈ 0.435 µg/mL)

## CCC(=O)Nc1cc(C2=NCCO2)ccc1OCCCCCc1cc(C)no1
[1]
  MTL: 16 µM
[2]
  MIC: 7.3 µM (≈ 2.81 µg/mL)

## Cc1cc(CCCCCOc2ccc(C3=NCCO3)cc2C)on1
[3]
  MIC: 0.2 µM (≈ 0.0657 µg/mL)
[4]
  MIC: 0.2 µM (≈ 0.0657 µg/mL)
[5]
  MIC: 0.05 µM (≈ 0.0164 µg/mL)
[6]
  MIC: 0.3 µM (≈ 0.0985 µg/mL)
[7]
  MIC: 6.7 µM (≈ 2.2 µg/mL)
[8]
  MIC: 0.06 µM (≈ 0.0197 µg/mL)
[9]
  MIC: 0.6 µM (≈ 0.197 µg/mL)
[10]
  MIC: 1.4 µM (≈ 0.46 µg/mL)
[11]
  logP: 4.4
[1]
  MTL: 19 µM
[12]
  MIC: 0.2 µM (≈ 0.0657 µg/mL)
[13]
  MIC: 0.6 µM (≈ 0.197 µg/mL)
[14]
  MIC: 0.09 µM (≈ 0.0296 µg/mL)
[15]
  MIC: 0.3 µM (≈ 0.0985 µg/mL)
[16]
  MIC: 4.3 µM (≈ 1.41 µg/mL)
[17]
  MIC: 0.06 µM (≈ 0.0197 µg/mL)
[18]
  MIC: 2 µM (≈ 0.657 µg/mL)
[19]
  MIC80: 0.6 µM (≈ 0.197 µg/mL)
[20]
  MIC: 0.6 µM (≈ 0.197 µg/mL)
[21]
  MIC: 0.1 µM (≈ 0.0328 µg/mL)

## Cc1cc(CCCCCOc2ccc(C3=NCCO3)cc2C(=O)O)on1
[22]
  MIC: inactive

## Cc1cc(CCCCCOc2ccc(C3=NCCO3)c(Cl)c2)on1
[10]
  MIC: 6.5 µM (≈ 2.27 µg/mL)
[1]
  MTL: 25 µM
[2]
  MIC: 0.4 µM (≈ 0.14 µg/mL)
[19]
  MIC80: 7 µM (≈ 2.44 µg/mL)
